A selection: hits, their analogues and other compounds. The true share with any hit is near 3.8%.
CHO parental Ca = signal in parental CHO cells, OX1R antagonist counter-screen | parental CHO-K1, ATP-induced calcium, Fluo-8 fluorescence | inhibition, % at 5.6 µM | 330,000 tested, 0.63% active | AID 463079;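 active = inhibition above that plate's mean sample inhibition plus 3 SD, cut at about 26% in these data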;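 note: 0% = ATP-challenged DMSO wells and 100% = DMSO wells without ATP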
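Material – parental CHO cells · Reagent – ATP stimulus · Compound – single nominal dose of 5.6 µM per compound · Detection – Fluo-8 fluorescence · Read-out basis – percent inhibition of calcium signal · Controls – ATP-challenged DMSO wells low, unchallenged DMSO wells high · Repeats – no replicates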
GPR7 antag = antagonists of human GPR7 (neuropeptides B/W receptor 1) | P48145 | GPR7-expressing cells, fluorescence antagonist assay | inhibition, % at 4.4 µM | 290,000 tested, 1.1% active | AID 1861; in the data active = inhibition above about 16%, passing the limit was not always enough;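 note: cells stimulated with the agonist NPW; 0% = agonist with vehicle and 100% = vehicle without agonist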
Target sequence (P48145 whole entry, looked up): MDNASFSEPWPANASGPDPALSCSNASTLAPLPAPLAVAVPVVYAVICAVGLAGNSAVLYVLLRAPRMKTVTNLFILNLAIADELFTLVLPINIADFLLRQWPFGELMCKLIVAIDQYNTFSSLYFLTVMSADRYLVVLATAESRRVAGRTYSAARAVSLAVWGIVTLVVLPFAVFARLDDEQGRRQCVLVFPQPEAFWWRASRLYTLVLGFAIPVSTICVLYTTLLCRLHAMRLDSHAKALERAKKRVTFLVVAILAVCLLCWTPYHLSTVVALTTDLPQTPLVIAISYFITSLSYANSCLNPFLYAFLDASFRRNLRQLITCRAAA
MPTP block = permeability transition pore inhibition; isolated mouse mitochondria, Ca2+ swelling absorbance, 30 min; inhibition, % at 10 µM; 360,000 tested, 1.4% active; AID 602449;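 active = inhibition of 50% or more, scaled per plate between neutral and stimulator controls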;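 note: 0% = DMSO wells given calcium and 100% = 1 mM EGTA wells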
OX1R antag-1 = blocks the human orexin 1 receptor; O43613; OX1R-expressing cells, FRET antagonist read-out; inhibition, % at 6.6 µM; 330,000 tested, 1.8% active; in the data active = inhibition mostly above about 38%, no sharp cut-off; inactive = mostly below about 40%;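 note: 0% = agonist challenge alone and 100% = reference antagonist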
OX1R antag-2 = antagonists of human orexin 1 receptor. O43613. CHO/OX1R cells, Fluo-8 calcium fluorescence, orexin A. inhibition, % at 5 µM. 330,000 tested, 0.43% active;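 active = inhibition above its plate's threshold, mean inhibition of all tested compounds on the plate plus 3 SD, cut at about 37% in these data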;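 note: 0% = orexin A challenge wells and 100% = SB-334867-A antagonist wells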
* hit, by the source's call.

For S=C(Nc1ccccc1)N1CCC(C2CCN(C(=S)Nc3ccccc3)CC2)CC1 the results were CHO parental Ca -5, GPR7 antag 19*, OX1R antag-1 6 and OX1R antag-2 -17.
`O=C(COC(=O)c1ccc(O)cc1)Nc1ccccc1-c1ccccc1` gave CHO parental Ca 43*, GPR7 antag -5, MPTP block 10, OX1R antag-1 45 and OX1R antag-2 29.
For C#CCSc1nnc(-c2ccc([N+](=O)[O-])cc2)o1 the results were CHO parental Ca -3, GPR7 antag -5, MPTP block -1, OX1R antag-1 51* and OX1R antag-2 -3.
`CCCn1c(CNc2ccc(Br)cc2)nc2ccccc21` gave CHO parental Ca 34*, GPR7 antag 6, MPTP block 4, OX1R antag-1 11 and OX1R antag-2 -9.
For Cc1nc2ccc(C(=O)N3c4ccccc4N=C(c4ccc(C(F)(F)F)cc4)C3C(=O)NC(C)(C)C)cc2[nH]1 (stereo not given) the results were MPTP block 1.
Cc1ccccc1-n1c(SCc2csc(Nc3ccccc3)n2)nnc1-c1cccnc1 was read as CHO parental Ca -18, GPR7 antag -8, MPTP block 1, OX1R antag-1 69* and OX1R antag-2 2.
`O=C(NCc1ccc(/C=N\NC(=O)C(=O)Nc2ccccc2Br)o1)C(=O)Nc1ccccc1` gave CHO parental Ca 4, GPR7 antag -8, MPTP block 4, OX1R antag-1 19 and OX1R antag-2 9.
`O=C(NCCCl)Nc1cccc(Br)c1` gave CHO parental Ca 1, GPR7 antag -1, MPTP block 0, OX1R antag-1 6 and OX1R antag-2 -21.
`O=S(=O)(Nc1nc2ccccc2nc1Cl)c1cccc(C(F)(F)F)c1` gave CHO parental Ca 6, GPR7 antag -16, MPTP block 5, OX1R antag-1 50* and OX1R antag-2 -17.
Screening CC(=O)Oc1ccc(Nc2ccccc2)cc1 returned CHO parental Ca -1, GPR7 antag 3, MPTP block 0, OX1R antag-1 50* and OX1R antag-2 -8.
`CCOC(=O)c1cc(C)sc1NC(=O)CN1CCN(C(=O)c2ccco2)CC1` gave CHO parental Ca 87*, GPR7 antag -22, MPTP block 1, OX1R antag-1 7 and OX1R antag-2 53*.
`COc1cc(/C=C(\C#N)c2nc3ccccc3s2)cc([N+](=O)[O-])c1O` gave GPR7 antag 3 and MPTP block 36.
For CCCCn1c(N)c(N(CCOC)C(=O)C2CC(=O)N(c3ccc(CC)cc3)C2)c(=O)[nH]c1=O (stereo not given) the results were CHO parental Ca 0, MPTP block -3, OX1R antag-1 0 and OX1R antag-2 -8.
`Cc1cc(C(C)(C)C)oc1C(=O)N(CC(=O)NC1CCCC1)c1c(C)cccc1C` gave CHO parental Ca 46*, GPR7 antag 17, MPTP block 2, OX1R antag-1 77* and OX1R antag-2 42*.
Screening COc1ccccc1C(c1nnnn1CCc1ccccc1)N1CCN(c2ccccc2)CC1 (stereo not given) returned CHO parental Ca -6, GPR7 antag 23*, MPTP block 0, OX1R antag-1 17 and OX1R antag-2 -14.
For COc1ccc(CCN2C(=O)CSC2=S)cc1OC the results were CHO parental Ca -3, GPR7 antag 18, MPTP block 1, OX1R antag-1 -9 and OX1R antag-2 -6.
CN1CCC(N(CCc2ccccc2)C(=O)CCC(=O)O)CC1 was read as CHO parental Ca -12, GPR7 antag -5, MPTP block 1, OX1R antag-1 4 and OX1R antag-2 4.
For CNC(=S)NNC(=O)c1sc(-c2cc(C)on2)nc1C the results were CHO parental Ca -2, GPR7 antag -3, MPTP block 2, OX1R antag-1 12 and OX1R antag-2 -1.
`N#C/C(=C(/O)CCl)c1nc(-c2ccccc2)cs1` gave CHO parental Ca -22, GPR7 antag 19*, MPTP block 37, OX1R antag-1 20 and OX1R antag-2 -12.
COc1ccc(C(OCC(O)CN(C)C2CCCCC2)c2ccc(OC)cc2)cc1 (stereo not given) was read as CHO parental Ca -19, GPR7 antag 20*, MPTP block 28, OX1R antag-1 8 and OX1R antag-2 -13.
For Cc1ccc(Nc2nc(CSc3nnc(-c4ccccc4)n3C)cs2)cc1 the results were CHO parental Ca -12, GPR7 antag 4, MPTP block 1, OX1R antag-1 24 and OX1R antag-2 -25.
`COc1ccc(-c2csc(NC(=S)NC(=O)c3ccco3)n2)cc1` gave CHO parental Ca -5, GPR7 antag -12, MPTP block 2, OX1R antag-1 8 and OX1R antag-2 -1.
`CCC(=O)N1Cc2cc(C(=O)N(C)C)nc(-c3cccc(-c4cncnc4)c3)c2[C@@H]1CCO` gave MPTP block 0.
Screening O=[N+]([O-])c1cc2c(cc1/C=N/n1cnnc1)OCO2 returned CHO parental Ca -6, GPR7 antag -13, MPTP block 1, OX1R antag-1 77* and OX1R antag-2 6.
`CN(C(=O)COc1ccc([N+](=O)[O-])cc1)C1CCS(=O)(=O)C1` (stereo not given) gave CHO parental Ca 1, GPR7 antag -3, MPTP block 0, OX1R antag-1 23 and OX1R antag-2 -4.
Cc1ccc(-n2cc(CN3CCN(C(=O)c4ncn[nH]4)CC3)c(-c3ccc(F)cc3)n2)cc1 was read as CHO parental Ca -24, GPR7 antag 9, MPTP block 2, OX1R antag-1 8 and OX1R antag-2 -25.
CC1CCCC(NC(=O)CCNC(=O)c2ccccc2Cl)C1C (stereo not given) was read as CHO parental Ca -12, MPTP block 0, OX1R antag-1 8 and OX1R antag-2 -23.
For CC(OC(=O)c1oc2ccccc2c1COc1ccccc1)C(N)=O (stereo not given) the results were CHO parental Ca -9, GPR7 antag -2, MPTP block 0, OX1R antag-1 18 and OX1R antag-2 -18.
Screening c1ccc(Nc2nc(-c3ccccc3)ns2)cc1 returned CHO parental Ca -3, GPR7 antag -8, MPTP block 2, OX1R antag-1 49* and OX1R antag-2 -13.
For Cc1ccc(S(=O)(=O)N2c3ccccc3-c3c(ssc3=S)C2(C)C)cc1 the results were CHO parental Ca -30, GPR7 antag -17, MPTP block 3, OX1R antag-1 88* and OX1R antag-2 42*.
For Cc1ccc(S(=O)(=O)N2[C@@H](c3ccccc3F)C(C(=O)O)=CC[C@H]2c2ccc3c(c2)OCO3)cc1 the results were CHO parental Ca -7, MPTP block -2, OX1R antag-1 47* and OX1R antag-2 -4.
For Cn1c(Cn2c(=O)sc3ccccc32)nnc1SCc1ccccc1F the results were CHO parental Ca 43*, GPR7 antag -9, MPTP block -1, OX1R antag-1 13 and OX1R antag-2 -15.
Screening O=c1[nH]nc(-c2ccc(NCCO)c([N+](=O)[O-])c2)c2ccccc12 returned CHO parental Ca 10, GPR7 antag -1, MPTP block 0, OX1R antag-1 41* and OX1R antag-2 -7.

Bioassay records deposited in PubChem BioAssay by several laboratories.
